This note sets out measurements from PubChem BioAssay.

Molecules are shown by their SMILES. Calls of active or inactive are those of the source.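 Rule for the calls, unless noted: active = Her2 level under about 52% in both replicate screens, with viability over 70% of control (limit read from the data); inconclusive = Her2 under the limit in one screen only, or viability under 70%; inactive = Her2 level above the set limit.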

The nature of experiment [1]: Her2 expression decrease, cell viability multiplex – SKBR3 breast tumor cells, AlphaScreen, ATP viability, primary screen (AID 461).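 For Her2 level: lower value means less Her2 protein in the cells.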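 For viability: percent of carrier control wells set as 100% viability.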 The note with it: SKBR3 Her2 protein level, 18-24 h, measured here: SKBR3 viability, ATP luminescence, at 10 µM.
The target in experiment [2] is Receptor tyrosine-protein kinase erbB-2 (Homo sapiens) (UniProt P04626). Described as above. The settings on record: 18-24 h, at 10 µM, stronger effect = lower value.
Sequence of Receptor tyrosine-protein kinase erbB-2 (Homo sapiens) (P04626 whole entry, looked up): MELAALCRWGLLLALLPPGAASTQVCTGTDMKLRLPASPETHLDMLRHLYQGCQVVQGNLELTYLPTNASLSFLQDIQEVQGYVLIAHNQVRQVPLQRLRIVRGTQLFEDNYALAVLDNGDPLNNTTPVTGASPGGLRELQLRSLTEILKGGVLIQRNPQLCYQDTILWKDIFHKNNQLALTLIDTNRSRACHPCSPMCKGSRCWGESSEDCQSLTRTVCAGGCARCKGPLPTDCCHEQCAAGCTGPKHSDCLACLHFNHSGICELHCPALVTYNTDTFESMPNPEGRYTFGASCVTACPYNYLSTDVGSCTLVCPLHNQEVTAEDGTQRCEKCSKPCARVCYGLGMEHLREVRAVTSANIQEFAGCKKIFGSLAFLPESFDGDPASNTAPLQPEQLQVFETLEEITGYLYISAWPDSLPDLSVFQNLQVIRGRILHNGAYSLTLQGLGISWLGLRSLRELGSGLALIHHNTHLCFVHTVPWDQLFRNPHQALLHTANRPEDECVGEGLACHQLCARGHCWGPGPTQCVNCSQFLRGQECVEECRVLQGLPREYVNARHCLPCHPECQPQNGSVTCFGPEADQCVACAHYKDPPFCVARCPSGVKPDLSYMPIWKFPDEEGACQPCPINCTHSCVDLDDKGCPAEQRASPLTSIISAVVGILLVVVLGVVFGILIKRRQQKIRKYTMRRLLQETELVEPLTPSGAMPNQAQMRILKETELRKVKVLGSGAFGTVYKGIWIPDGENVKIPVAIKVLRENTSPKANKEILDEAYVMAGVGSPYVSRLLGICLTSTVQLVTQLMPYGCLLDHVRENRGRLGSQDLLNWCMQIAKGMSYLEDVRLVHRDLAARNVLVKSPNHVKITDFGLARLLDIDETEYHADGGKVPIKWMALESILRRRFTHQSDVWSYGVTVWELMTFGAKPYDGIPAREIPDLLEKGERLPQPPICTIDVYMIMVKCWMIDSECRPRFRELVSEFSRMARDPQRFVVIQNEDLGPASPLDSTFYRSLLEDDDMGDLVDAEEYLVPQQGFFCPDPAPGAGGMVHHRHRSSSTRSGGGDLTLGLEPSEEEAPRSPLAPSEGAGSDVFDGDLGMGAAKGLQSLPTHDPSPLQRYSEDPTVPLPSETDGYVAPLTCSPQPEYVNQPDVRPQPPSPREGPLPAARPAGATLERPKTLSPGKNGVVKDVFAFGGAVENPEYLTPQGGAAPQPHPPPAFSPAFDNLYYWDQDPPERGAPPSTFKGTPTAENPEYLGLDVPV
The nature of experiment [3]: reduced viability of SK-BR-3 breast cancer cells – cell-based, 24 h, human, pilot screen (AID 572;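 active = viability at or below 10% of carrier control in both of two separate runs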;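 note: compound exposure lasted between 18 and 24 h rather than exactly 24 h; 100% = carrier-treated control wells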). The settings on record: SK-BR-3 viability, CellTiter-Glo luminescence, at 10 µM, stronger effect = lower value. In general terms: In ATP-based viability assays light output follows the ATP content of the culture.
A short description of experiment [4]: HUVEC growth inhibition – cell-based, human, primary screen (AID 575;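 active = viability at or below 30% in both replicate assays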;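 note: 100% = median of untreated cell wells with 0.1% DMSO on each plate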). The note with it: HUVEC proliferation, CellTiter-Glo luminescence, 72 h; at 10 µM; stronger effect = lower value. The method in brief: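 system = HUVEC primary cells | amount = 1250 cells/well | buffer or medium = supplemented EBM, 2% fetal bovine serum | dosing = single-point 10 µM, DMSO 0.1% final | times = 72 h compound incubation | detection = CTG luminescence | read-out = % viability relative to median vehicle-well signal on each plate | control set = vehicle and MePR control wells | format = collagen-coated 384-well format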

Experiment [5] can be described thus: H69AR cell proliferation blockers – human, duplicate replicates, primary screen (AID 580;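 active = viability at or under a set limit in both replicates, limit being median viability minus 3 SD, cut at about 48% in these data, passing the limit was not always enough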;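 note: 100% = mean luminescence of untreated wells and 0% = no signal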). The settings on record: H69AR lung tumor cells viability, ATP luminescence, 72 h; at 10 µM; stronger effect = lower value.
Experiment [6] can be described thus: MRP1 drug-resistance reversers in H69AR cells – cell-based, doxorubicin co-treatment, pilot screen (AID 601;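 active = viability loss from added drug above about 55%, and viability with drug at most 40%, in both replicates, limit read from the data, passing the limit was not always enough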). The settings on record: CellTiter-Glo, 72 h, at 10 µM; for differential viability (reversal): stronger effect = higher value.
Experiment [7] is described as follows: yeast transport mutant growth inhibition pilot in 384-well plates, post-Golgi transport modulator project (AID 636; in the data active = inhibition above about 31%). The note with it: absorbance 615 nm, about 18 h, stronger effect = higher value.
A short description of experiment [8]: growth suppression of yeast trafficking mutant, preliminary HTS, modulators of trafficking downstream of Golgi apparatus project, 1536-format plate, OD 615 nm (AID 637; in the data active = inhibition above about 30%). The settings on record: yeast transport mutant growth, absorbance 615 nm, 18 h; stronger effect = higher value.
[9] abbreviates: H69AR cells + 2 uM doxorubicin, measured here: viability with 2 uM doxorubicin, stronger effect = lower value.
[10] abbreviates: H69AR cells, compound alone cytotoxicity.

Broadly, the viability is a read-out of living cells in per cent, often relative to untreated cells. In general, inhibition refers to the drop in the measured response relative to a control, in per cent. `CCN(CCO)C1CC(=O)N(c2ccccc2C)C1=O` (stereo not given): the viability in experiment [1] is 95%; in experiment [3], 95% (inactive); in experiment [4] it was 105% (inactive); in experiment [5], 101% (inactive); in experiment [6] (setting [9]) it was 76.7%; in experiment [6] (setting [10]), 101%. In experiment [2], the Her2 level is 93.5% (inactive). Moreover, the differential viability (reversal) in experiment [6] (H69AR cells + 2 uM doxorubicin) was 24.2% (inactive). In addition, the inhibition in experiment [7] was -9.46% (inactive); in experiment [8], -2% (inactive).
For the compound `COCCNC(=O)C1CCCN(c2ncccn2)C1` (stereo not given), the viability in experiment [1] is 93%; in experiment [3], 93% (inactive); in experiment [4], 98.8% (inactive); in experiment [5] it was 89.8% (inactive); in experiment [6] (setting [9]) it was 98.5%; in experiment [6] (setting [10]), 89.8%. Besides, the Her2 level in experiment [2] was 79% (inactive). In addition, the differential viability (reversal) in experiment [6] (H69AR cells + 2 uM doxorubicin) is -8.68% (inactive). Further, the inhibition in experiment [7] is -7.81% (inactive); in experiment [8], 1.27% (inactive).
For `Cc1nc2cc(Cl)ccc2n1CCO`, the viability in experiment [1] was 101%; in experiment [3], 101% (inactive); in experiment [4], 102% (inactive); in experiment [5] it was 92% (inactive); in experiment [6] (setting [9]) it was 84.4%; in experiment [6] (setting [10]) it was 92%. The Her2 level in experiment [2] is 95.5% (inactive). Besides, the differential viability (reversal) in experiment [6] (H69AR cells + 2 uM doxorubicin) was 7.68% (inactive). The inhibition in experiment [7] was -9.86% (inactive); in experiment [8], 0.32% (inactive).
Turning to `CCCN1CCN(C(=O)Cn2c(=O)oc3cc(S(=O)(=O)NCc4ccccc4)ccc32)CC1`, the viability in experiment [1] was 92.5%; in experiment [3], 92.5% (inactive); in experiment [4] it was 85.6% (inactive); in experiment [5] it was 95.3% (inactive); in experiment [6] (setting [9]), 87.5%; in experiment [6] (setting [10]) it was 95.3%. The Her2 level in experiment [2] was 95% (inactive). In experiment [6] (H69AR cells + 2 uM doxorubicin), the differential viability (reversal) was 7.88% (inactive). Moreover, the inhibition in experiment [7] is -2.67% (inactive); in experiment [8], -0.98% (inactive).
Regarding `CCCCN(C)CCCNC(=O)CC1Oc2ccccc2NC1=O` (stereo not given), the viability was 86.5% in experiment [1]; 86.5% (inactive) in experiment [3]; 104% (inactive) in experiment [4]; 93.4% (inactive) in experiment [5]; 100% in experiment [6] (setting [9]); 93.4% in experiment [6] (setting [10]). Besides, the Her2 level in experiment [2] was 91.5% (inactive). The differential viability (reversal) in experiment [6] (H69AR cells + 2 uM doxorubicin) was -7.03% (inactive). For the same compound, the inhibition in experiment [7] is -4.53% (inactive); in experiment [8], 2.95% (inactive).
For the compound `CCOCCn1cnc2sc(C(=O)Nc3nc(C)c(C(=O)OCC)s3)c(C)c2c1=O`, the viability was 110% in experiment [1]; 110% (inactive) in experiment [3]; 75.7% (inactive) in experiment [4]; 78% (inactive) in experiment [5]; 92.5% in experiment [6] (setting [9]); 78% in experiment [6] (setting [10]). Also, the Her2 level in experiment [2] was 81% (inactive). For the same compound, the differential viability (reversal) in experiment [6] (H69AR cells + 2 uM doxorubicin) is -14.5% (inactive). Besides, the inhibition was -1.18% (inactive) in experiment [7] and -2.42% (inactive) in experiment [8].
Take `CCOc1ccc(C(=O)N2CCN(c3ccccc3)CC2)cc1OCC`: the viability in experiment [1] is 104%; in experiment [3] it was 104% (inactive); in experiment [4], 90% (inactive); in experiment [5], 83.5% (inactive); in experiment [6] (setting [9]) it was 98.3%; in experiment [6] (setting [10]) it was 83.5%. For the same compound, in experiment [2], the Her2 level was 102% (inactive). The differential viability (reversal) in experiment [6] (H69AR cells + 2 uM doxorubicin) is -14.8% (inactive). The inhibition in experiment [7] was 2.47% (inactive); in experiment [8] it was 9.51% (inactive).
Turning to `COC(=O)C(C)Sc1nc2c(c(=O)n(C)c(=O)n2C)n1Cc1cccc(C)c1` (stereo not given), the viability in experiment [1] is 97.5%; in experiment [3] it was 97.5% (inactive); in experiment [4], 79.7% (inactive); in experiment [5], 91.5% (inactive); in experiment [6] (setting [9]), 82.8%; in experiment [6] (setting [10]) it was 91.5%. In addition, the Her2 level in experiment [2] is 86.5% (inactive). Further, the differential viability (reversal) in experiment [6] (H69AR cells + 2 uM doxorubicin) is 8.71% (inactive). The inhibition in experiment [7] is -0.26% (inactive); in experiment [8], -0.32% (inactive).
For the compound `O=c1c[n+]([O-])c2ccccc2n1OCc1c(F)cccc1F`, the viability was 90.5% in experiment [1]; 90.5% (inactive) in experiment [3]; 93.4% (inactive) in experiment [4]; 88.2% (inactive) in experiment [5]; 86.3% in experiment [6] (setting [9]); 88.2% in experiment [6] (setting [10]). Also, the Her2 level in experiment [2] was 70.5% (inactive). Further, the differential viability (reversal) in experiment [6] (H69AR cells + 2 uM doxorubicin) was 1.98% (inactive). For the same compound, the inhibition is -3.33% (inactive) in experiment [7] and -1.59% (inactive) in experiment [8].
As for `COc1ccc(OC)c(NC(=O)CSc2ncccc2C(=O)O)c1`, the viability was 104% in experiment [1]; 104% (inactive) in experiment [3]; 100% (inactive) in experiment [4]; 104% (inactive) in experiment [5]; 96.4% in experiment [6] (setting [9]); 104% in experiment [6] (setting [10]). For the same compound, in experiment [2], the Her2 level is 98% (inactive). The differential viability (reversal) in experiment [6] (H69AR cells + 2 uM doxorubicin) was 7.42% (inactive). The values for the inhibition in experiment [7] and in experiment [8] were -3.29% (inactive) and -3.45% (inactive), respectively.
For the compound `COc1ccc(N2CCN(C(c3cccs3)C(C)NC(=O)c3ccco3)CC2)cc1` (stereo not given), the viability in experiment [1] is 90%; in experiment [3] it was 90% (inactive); in experiment [4] it was 82.1% (inactive); in experiment [5], 86.3% (inactive); in experiment [6] (setting [9]) it was 90.3%; in experiment [6] (setting [10]), 86.3%. Moreover, the Her2 level in experiment [2] is 76.5% (inactive). Also, the differential viability (reversal) in experiment [6] (H69AR cells + 2 uM doxorubicin) is -4.01% (inactive). Besides, the inhibition in experiment [7] was -4.53% (inactive); in experiment [8] it was -0.16% (inactive).
As for `CC(C)(C)C(=O)Cn1c[n+](N)cn1`, the viability in experiment [1] was 103%; in experiment [3], 103% (inactive); in experiment [4] it was 86.1% (inactive); in experiment [5], 96.9% (inactive); in experiment [6] (setting [9]), 92.4%; in experiment [6] (setting [10]), 96.9%. The Her2 level in experiment [2] was 86% (inactive). For the same compound, in experiment [6] (H69AR cells + 2 uM doxorubicin), the differential viability (reversal) was 4.54% (inactive). Moreover, the inhibition was -4.67% (inactive) in experiment [7] and 0.49% (inactive) in experiment [8].
With `Cc1cc(C(=O)CSc2nnc(-c3ccco3)o2)c(C)n1CC1COc2ccccc2O1` (stereo not given), the viability in experiment [1] is 91.5%; in experiment [3], 91.5% (inactive); in experiment [4], 74.3% (inactive); in experiment [5] it was 89% (inactive); in experiment [6] (setting [9]) it was 98.8%; in experiment [6] (setting [10]), 89%. Further, the Her2 level in experiment [2] is 94% (inactive). Moreover, in experiment [6] (H69AR cells + 2 uM doxorubicin), the differential viability (reversal) was -9.8% (inactive). Further, the inhibition was -2.67% (inactive) in experiment [7] and -9.52% (inactive) in experiment [8].
As to `CN(Cc1nc(-c2ccncc2)no1)S(=O)(=O)c1ccccc1`, the viability in experiment [1] is 99.5%; in experiment [3] it was 99.5% (inactive); in experiment [4] it was 96.3% (inactive); in experiment [5], 95.7% (inactive); in experiment [6] (setting [9]) it was 88.7%; in experiment [6] (setting [10]), 95.7%. Besides, in experiment [2], the Her2 level is 79% (inactive). In experiment [6] (H69AR cells + 2 uM doxorubicin), the differential viability (reversal) was 7.03% (inactive). The inhibition in experiment [7] is -7.57% (inactive); in experiment [8], 0.79% (inactive).
For the compound `Cc1ccc(-c2nc3ncccc3o2)cc1NC(=O)c1ccco1`, the viability in experiment [1] is 97.5%; in experiment [3] it was 97.5% (inactive); in experiment [4], 100% (inactive); in experiment [5] it was 99.2% (inactive); in experiment [6] (setting [9]), 91.3%; in experiment [6] (setting [10]), 99.2%. In addition, in experiment [2], the Her2 level was 76.5% (inactive). Further, the differential viability (reversal) in experiment [6] (H69AR cells + 2 uM doxorubicin) was 7.96% (inactive). In addition, the inhibition in experiment [7] was -6.76% (inactive); in experiment [8], -2.62% (inactive).
For `Cc1nc2nc(Cc3ccccc3)[nH]n2c(=O)c1Cc1ccccc1`, the viability is 117% in experiment [1]; 117% (inactive) in experiment [3]; 96.6% (inactive) in experiment [4]; 96.2% (inactive) in experiment [5]; 87.4% in experiment [6] (setting [9]); 96.2% in experiment [6] (setting [10]). For the same compound, the Her2 level in experiment [2] was 104% (inactive). The differential viability (reversal) in experiment [6] (H69AR cells + 2 uM doxorubicin) was 8.81% (inactive). For the same compound, the inhibition in experiment [7] is -0.53% (inactive); in experiment [8] it was 1.64% (inactive).
